A short description of data set [1]: Induction of singlet oxygen generation in methanol at 3 uM in presence of light by DPBF-based chemical trapping method. Format: functional.
A short description of data set [2]: Solubility in 25% aqueous ethanolic medium at 25 degC after 24 hrs by UV-VIS spectrometric method. Format: physicochemical.
A short description of data set [3]: Drug uptake in human SKOV3 cells at 20 uM after 1 hr in presence of 200 J/cm'2 light by Hoechst 33342 staining-based confocal microscopic method. It is filed as ADME, cell-based. As to conditions: sk-ov-3, 1 h. In short, it runs like this:
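SKOV-3 cells on chambered glass slides incubated with 20 μM compound for 1 h. Rinsed with PBS, stained with Hoechst 33342 (1 μg/mL), imaged by confocal microscopy.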

Data set [4] in a line: Drug uptake in mitochondria of human SKOV3 cells at 20 uM after 1 hr in presence of 200 J/cm'2 light by MitoTracker Red probe/Hoechst 33342 staining-based confocal microscopic method. It is filed as ADME. As to conditions: sk-ov-3, 1 h.
For data set [5], the system named is SK-OV-3. Put plainly: Phototoxicity against human SKOV3 cells assessed as decrease in cell viability after 24 hrs in presence of 200 J/cm'2 light by MTT assay. Format: functional, cell-based. The gist of the method: (§1)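 Cell lines given varied compound concentrations, then irradiated (600-750 nm source, 200 J/cm2 at 50 mW/cm2) or kept dark. Viability by MTT at 24 h after treatment; IC50 from the dose-response. Three independent experiments averaged.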

In a further data set the test system is IMR-32. Description: Phototoxicity against human IMR32 cells assessed as decrease in cell viability after 24 hrs in presence of 200 J/cm'2 light by MTT assay. It is filed as functional, cell-based. As to conditions: IMR-32, light or radiation study. In short, it runs like this:
as §1

A further data set has as its system MCF7. Put plainly: Phototoxicity against human MCF7 cells assessed as decrease in cell viability after 24 hrs in presence of 200 J/cm'2 light by MTT assay. It is filed as functional, cell-based. As to conditions: MCF7, light or radiation study. The gist of the method:
as §1

The test system of the next data set is MDA-MB-231. Description: Phototoxicity against human MDA-MB-231 cells assessed as decrease in cell viability after 24 hrs in presence of 200 J/cm'2 light by MTT assay. Format: functional, cell-based. As to conditions: MDA-MB-231, light or radiation study. In short, it runs like this: as §1
Data set [6] is described as follows: Dark toxicity in human SKOV3 cells assessed as alteration in cell morphology by phase-contrast microscopic method. It is filed as cell-based. As to conditions: sk-ov-3. In short, it runs like this: (§2)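 SKOV-3 cells given compound, kept dark or irradiated (200 J/cm2, 50 mW/cm2). Morphology examined by phase-contrast microscopy (100X).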
For data set [7], the system named is SK-OV-3. Put plainly: Phototoxicity in human SKOV3 cells assessed as alteration in cell morphology in presence of 200 J/cm'2 light by phase-contrast microscopic method. It is filed as functional, cell-based. In short, it runs like this: as §2
Data set [8] relates to SK-OV-3. Description: Cell cycle arrest in human SKOV3 cells assessed as accumulation at sub-G1 phase at 20 uM after 12 hrs in presence of 200 J/cm'2 light by propidium iodide staining-based flow cytometric method (reference value: 7%). Format: functional.
In data set [9] the test system is SK-OV-3. Put plainly: Cell cycle arrest in human SKOV3 cells assessed as accumulation at sub-G1 phase at 20 uM after 24 hrs in presence of 200 J/cm'2 light by propidium iodide staining-based flow cytometric method (reference value: 7%). Format: functional.
The subject of data set [10] is SK-OV-3. Description: Induction of necrosis in human SKOV3 cells at 20 uM in presence of 200 J/cm'2 light by propidium iodide staining-based flow cytometric method (reference value: 7.45%). It is filed as functional. The gist of the method:
(§3)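 Unfixed SKOV-3 cells given 20 μM compound, with or without light (600-720 nm, 200 J/cm2). Harvested, PBS-washed, stained with propidium iodide (10 μg/mL) for 20 min. PI-positive membrane-damaged fraction measured by flow cytometry.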

Data set [11] is described as follows: Photostability of compound. It is filed as physicochemical.
Data set [12] concerns SK-OV-3. Description: Induction of reactive oxygen species formation in human SKOV3 cells at 20 uM in presence of 200 J/cm'2 light by CM-H2DCFDA probe-based confocal microscopic method. It is filed as functional, cell-based.
For data set [13], the system named is SK-OV-3. Put plainly: Induction of reactive oxygen species formation in human SKOV3 cells at 20 uM in presence of 200 J/cm'2 light by CM-H2DCFDA probe-based flow cytometric method (reference value: <1%). Format: functional.
For data set [14], the species on record is Homo sapiens. Put plainly: Disruption of F-actin organization in human SKOV3 cells at 20 uM in presence of 200 J/cm'2 light by TRITC labeled phalloidin/DAPI staining-based confocal microscopic method. Format: cell-based. The gist of the method:
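SKOV-3 cells on coverslips: untreated, 20 μM compound in the dark, or 20 μM compound plus irradiation (600-720 nm, 200 J/cm2). Fixed in 4% paraformaldehyde/PBS, permeabilised with 0.1% Triton X-100, stained with TRITC-phalloidin (1:50, 1 h). DAPI counterstain, confocal imaging.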

Data set [15] has as its system SK-OV-3. Description: Disruption of mitochondrial membrane potential in human SKOV3 cells at 20 uM in presence of 200 J/cm'2 light by MitoTracker Red probe/Hoechst 33342 staining-based confocal microscopic method. It is filed as functional, cell-based. In short, it runs like this:
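Control SKOV-3 cells and cells after photodynamic treatment (20 μM compound, 600-720 nm, 200 J/cm2) loaded with 200 nM MitoTracker Red CMXRos, 30 min at 37 °C. Formaldehyde-fixed, nuclear counterstain, confocal microscopy.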

For data set [16], the system named is SK-OV-3. Put plainly: Antitumor activity against human SKOV3 cells xenografted in FoxN1 nude mouse assessed as decrease in tumor volume at 20 mg/kg, iv measured up to day 14 in presence of 100 J/cm'2 light. It is filed as functional, organism-based. The gist of the method: (§4)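 3-4 million SKOV-3 cells injected subcutaneously into the flank of 6-8 week old FoxN1 nude mice (20-25 g). At tumour volumes of about 100-150 mm3, randomised into four groups of six: untreated, light only, compound only, and compound plus light. Compound given iv at 20 mg/Kg in physiological saline. Irradiation 24 h later at 100 J/cm2, 100 mW/cm2, 600-750 nm source, under ip ketamine (60 mg/Kg)/xylazine (8 mg/Kg). Tumour volume by calipers, V=LW2/2, followed over two weeks. Tissues processed for H&E histology.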

Data set [17] has as its system SK-OV-3. Description: Antitumor activity against human SKOV3 cells xenografted in FoxN1 nude mouse assessed as disappearance of scar at site of tumor at 20 mg/kg, iv measured up to day 14 in presence of 100 J/cm'2 light. It is filed as functional, organism-based. The gist of the method:
as §4

Data set [18] concerns SK-OV-3. Put plainly: Antitumor activity against human SKOV3 cells xenografted in FoxN1 nude mouse assessed as elimination of neoplastic cells in tumor at 20 mg/kg, iv measured on day 14 in presence of 100 J/cm'2 light by hematoxylin-and-eosin staining-based assay. Format: functional, organism-based. In short, it runs like this:
as §4

Data set [19] has as its system Mus musculus. Put plainly: Toxicity in FoxN1 nude mouse xenografted with human SKOV3 cells assessed as effect on skin around peritumoral area at 20 mg/kg, iv measured up to day 14 in presence of 100 J/cm'2 light. It is filed as organism-based. The settings on record: in vivo. The gist of the method:
as §4

Data set [20] can be described thus: Drug uptake in neoplastic tumor of FoxN1 nude mouse xenografted with human SKOV3 cells at 20 mg/kg administered intratumorally measured at 12 hrs by fluorescence microscopic method. The settings on record: in vivo, other. It is filed as ADME, organism-based, Neoplasm. In short, it runs like this: (§5)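 Compound injected intratumorally into SKOV-3 xenograft-bearing nude mice. Tumours biopsied 12 h after administration, then sectioned. Sections DAPI-counterstained and examined for red compound fluorescence by fluorescence microscopy.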

The nature of data set [21]: Drug uptake in stromal cells of FoxN1 nude mouse xenografted with human SKOV3 cells at 20 mg/kg administered intratumorally measured at 12 hrs by fluorescence microscopic method. It is filed as ADME, organism-based. As to conditions: in vivo, other. In short, it runs like this: as §5
Data set [22] in a line: Drug uptake in fibrous tissue cells of FoxN1 nude mouse xenografted with human SKOV3 cells at 20 mg/kg administered intratumorally measured at 12 hrs by fluorescence microscopic method. Format: ADME, organism-based. The settings on record: in vivo, other. In short, it runs like this:
as §5

For data set [23], the system named is Mus musculus. Description: Toxicity in FoxN1 nude mouse xenografted with human SKOV3 cells assessed as effect on liver morphology at 20 mg/kg, iv measured on day 14 in presence of 100 J/cm'2 light by hematoxylin-and-eosin staining-based assay. As to conditions: in vivo. Format: organism-based. The gist of the method:
as §4

Data set [24] relates to Mus musculus. Description: Toxicity in FoxN1 nude mouse xenografted with human SKOV3 cells assessed as effect on kidney morphology at 20 mg/kg, iv measured on day 14 in presence of 100 J/cm'2 light by hematoxylin-and-eosin staining-based assay. Format: organism-based. As to conditions: in vivo. In short, it runs like this:
as §4

Data set [25] deals with Mus musculus. Description: Toxicity in FoxN1 nude mouse xenografted with human SKOV3 cells assessed as effect on spleen morphology at 20 mg/kg, iv measured on day 14 in presence of 100 J/cm'2 light by hematoxylin-and-eosin staining-based assay. It is filed as organism-based. The settings on record: in vivo. The gist of the method:
as §4

Data set [26] deals with Mus musculus. Description: Toxicity in FoxN1 nude mouse xenografted with human SKOV3 cells assessed as effect on heart morphology at 20 mg/kg, iv measured on day 14 in presence of 100 J/cm'2 light by hematoxylin-and-eosin staining-based assay. Format: organism-based. The settings on record: in vivo. In short, it runs like this:
as §4

The test system of data set [27] is Mus musculus. Description: Toxicity in FoxN1 nude mouse xenografted with human SKOV3 cells assessed as effect on lung morphology at 20 mg/kg, iv measured on day 14 in presence of 100 J/cm'2 light by hematoxylin-and-eosin staining-based assay. Format: organism-based. The settings on record: in vivo. In short, it runs like this: as §4
The subject of data set [28] is SK-OV-3. Put plainly: Induction of reactive oxygen species formation in human SKOV3 cells at 20 uM in absence of light by CM-H2DCFDA probe-based confocal microscopic method. Format: cell-based. As to conditions: sk-ov-3, 20 µM.
In data set [29] the test system is SK-OV-3. Put plainly: Cell cycle arrest in human SKOV3 cells assessed as accumulation at sub-G1 phase at 20 uM after 12 hrs in absence of light by propidium iodide staining-based flow cytometric method (reference value: 2.2%). The settings on record: sk-ov-3, 12 h.
Data set [30] deals with SK-OV-3. Put plainly: Induction of necrosis in human SKOV3 cells at 20 uM in absence of light by propidium iodide staining-based flow cytometric method (reference value: 7.03%). It is filed as cell-based. As to conditions: sk-ov-3, 20 µM. In short, it runs like this: as §3
For data set [31], the species on record is Homo sapiens. Description: Binding affinity to F-actin in human SKOV3 cells at 20 uM after 1 hr in presence of 200 J/cm'2 light by TRITC labeled phalloidin/DAPI staining-based confocal microscopic method.

pIC50: −log10 of the molar value. Converted amounts (≈) assume the structure as drawn. The source made the active and inactive calls. The calls are words filed in the database; no cut-off is given here.

Regarding `Oc1ccc(-c2c3nc(c(-c4ccc(O)c(O)c4)c4ccc([nH]4)c(-c4ccc(O)c(O)c4)c4nc(c(-c5ccc(O)c(O)c5)c5ccc2[nH]5)CC4)C=C3)cc1O`, the Activity was 80% in data set [1]; “Dose-dependent effect” in the data set with SK-OV-3 [5]; “Non-Toxic” in data set [6]; 59.6% in the data set with SK-OV-3 [8]; 76.7% in the data set on SK-OV-3 [9]; 79.48% in the data set with SK-OV-3 [10]. The Activity was 73% in the data set with SK-OV-3 [13]; “Non-Toxic” with Mus musculus [19]; “Non-Toxic” in the data set on Mus musculus [23]; “Non-Toxic” with Mus musculus [24]; “Non-Toxic” in the data set with Mus musculus [25]; “Non-Toxic” in the data set with Mus musculus [26]. For the same compound, the Activity entry in the data set with Mus musculus [27] is listed as “Non-Toxic”; in the data set on SK-OV-3 [28], “Non-Toxic”; in the data set on SK-OV-3 [29], 1%; in the data set with SK-OV-3 [30], 8.98%. The solubility at 24 h in data set [2] is 3640 µM (≈ 2710 µg/mL). Further, the Drug uptake result in data set [3] is “Active”; in data set [4], “Active”; in [20], “Active”; in [21], “Not Active”; in data set [22], “Not Active”. Besides, the pIC50 in the data set on SK-OV-3 [5] (SK-OV-3, light or radiation study) was 4.95; in the data set on IMR-32, 5.46; in the data set on MCF7, 5.36; with MDA-MB-231, 5.21. Moreover, the outcome in the data set with SK-OV-3 [7], with SK-OV-3 [12], in the data set listed under Homo sapiens [14], in the data set with SK-OV-3 [15], in the data set on SK-OV-3 [16] and with SK-OV-3 [17] was Active. For the same compound, the outcome in the data set with SK-OV-3 [18] and in the data set listed under Homo sapiens [31] was Active. Further, the Stability entry in data set [11] is recorded as “Stable”.

Consider `Oc1cccc(-c2c3nc(c(-c4cccc(O)c4)c4ccc([nH]4)c(-c4cccc(O)c4)c4nc(c(-c5cccc(O)c5)c5ccc2[nH]5)CC4)C=C3)c1` [TEMOPORFIN], for which the solubility at 24 h in data set [2] was 600 µM (≈ 408 µg/mL).

The values are drawn from ChEMBL document CHEMBL4184338, “In Vitro and In Vivo Demonstration of Human-Ovarian-Cancer Necrosis through a Water-Soluble and Near-Infrared-Absorbing Chlorin” (J Med Chem, 2018).
